Experimental data collected from several papers.
Each line is one published result; the experiments were not run side by side.
SIGMAR1: Sigma non-opioid intracellular receptor 1 (SIGMAR1, Homo sapiens, UniProt Q99720)
PFF0160c: Dihydroorotate dehydrogenase (quinone), mitochondrial (PFF0160c, Plasmodium falciparum, UniProt Q08210)
Nectin-4: Nectin-4 (Homo sapiens, UniProt Q96NY8)
Oprm1: Mu-type opioid receptor (Oprm1, Mus musculus, UniProt P42866)

| SMILES | target | read-out | mode | technique | quantity | value |
| --- | --- | --- | --- | --- | --- | --- |
| Cc1c(-c2ccccc2)oc2c(C(=O)OCCN3CCCCC3)cccc2c1=O | SIGMAR1 | ligand displacement | – | radioligand | Ki | > 10 µM |
| CCC(c1ccccc1)c1nn2c(-c3cccs3)nnc2s1 (centres unmarked) | PFF0160c | enzyme activity | inhibitor | absorbance | IC50 | 0.158 µM |
| CCCC[C@@H]1NC(=O)[C@H](Cc2ccc(O)cc2)NC(=O)[C@@H]2CCCN2C(=O)[C@H](CC(=O)O)NC(=O)[C@H](C)NC(=O)[C@H](Cc2ccccc2)NC(=O)[C@@H]2CSCCC(=O)N3CN(CN(C3)C(=O)CCSCCC(=O)N[C@@H](CC(C)(C)C)C(=O)N3CCC[C@H]3C(=O)N[C@@H](CCC(=O)O)C(=O)N[C@H](CCCCNC(=O)CCc3cn(CCOCCOCCOCCN(CCOCCOCCOCCC(=O)N[C@H]4CSCCC(=O)N5CN6CN(C5)C(=O)CCSC[C@H](NC(=O)[C@@H](CC(=O)O)NC(=O)[C@H](Cc5cccc7ccccc57)NC(=O)[C@@H]5CCCN5C4=O)C(=O)N[C@@H](CCSC)C(=O)N[C@@H](CCCCNC(=N)N)C(=O)N[C@@H](CC(=O)O)C(=O)N[C@@H](Cc4c[nH]c5ccccc45)C(=O)N[C@@H](CO)C(=O)N[C@@H]([C@@H](C)O)C(=O)N4CCC[C@H]4C(=O)N4C[C@H](O)C[C@H]4C(=O)N[C@@H](Cc4c[nH]c5ccccc45)C(=O)N[C@H](C(N)=O)CSCCC6=O)CCOCCOCCOCCn4cc(CCC(=O)NCCCC[C@H]5NC(=O)[C@H](CCC(=O)O)NC(=O)[C@@H]6CCCN6C(=O)[C@H](CC(C)(C)C)NC(=O)CCSCCC(=O)N6CN7CN(C6)C(=O)CCSC[C@H](NC(=O)[C@H](Cc6ccc(O)cc6)NC(=O)[C@@H]6CCCN6C5=O)C(=O)N[C@@H](Cc5ccccc5)C(=O)N[C@@H](C)C(=O)N[C@@H](CC(=O)O)C(=O)N5CCC[C@H]5C(=O)N[C@@H](Cc5ccc(O)cc5)C(=O)N[C@@H](CCCC)C(=O)NCCSCCC7=O)nn4)nn3)C(=O)N3CCC[C@H]3C(=O)N[C@@H](Cc3ccc(O)cc3)C(=O)N2)C(=O)CCSCCNC1=O | Nectin-4 | binding | – | SPR | Kd | 0.004 µM |
| COc1cc2c(cc1OC)C(=O)C(CC1CCN(Cc3ccccc3)CC1)C2 (centres unmarked) | SIGMAR1 | ligand displacement | – | radioligand | Ki | 0.0191 µM |
| O=C(N[C@@H]1C=C[C@@]2(O)[C@H]3Cc4ccc(O)c5c4[C@@]2(CCN3CC2CC2)[C@H]1O5)c1c[nH]c2ccncc12 | Oprm1 | ligand displacement | – | radioligand | Ki | 0.00094 µM |
| CCCC[C@@H]1NC(=O)[C@H](Cc2ccc(O)cc2)NC(=O)[C@@H]2CCCN2C(=O)[C@H](CC(=O)O)NC(=O)[C@H](C)NC(=O)[C@H](Cc2ccccc2)NC(=O)[C@@H]2CSCCC(=O)N3CN(CN(C3)C(=O)CCSC[C@@H](C(=O)N[C@@H](C)C(N)=O)NC1=O)C(=O)CCSC[C@H](NC(C)=O)C(=O)N[C@@H](CC(C)(C)C)C(=O)N1CCC[C@H]1C(=O)N[C@@H](CCC(=O)O)C(=O)N[C@H](CCCCNC(=O)CCc1cn(CCOCCOCCOCCOCCOCCC(=O)NCCCC[C@H]3NC(=O)[C@H](Cc4cccc5ccccc45)NC(=O)[C@@H]4CCCN4C(=O)[C@@H](NC(C)=O)CSCCC(=O)N4CN5CN(C4)C(=O)CCSC[C@H](NC3=O)C(=O)N[C@@H](CCSC)C(=O)N[C@@H](CCCCNC(=N)N)C(=O)N[C@@H](CCC(=O)O)C(=O)N[C@@H](Cc3c[nH]c4ccccc34)C(=O)N[C@@H](CO)C(=O)N[C@@H]([C@@H](C)O)C(=O)N3CCC[C@H]3C(=O)N3C[C@H](O)C[C@H]3C(=O)N[C@@H](Cc3c[nH]c4ccccc34)C(=O)N[C@H](C(N)=O)CSCCC5=O)nn1)C(=O)N1CCC[C@H]1C(=O)N[C@@H](Cc1ccc(O)cc1)C(=O)N2 | Nectin-4 | binding | – | SPR | Kd | 0.0018 µM |
| CN1CCN(C2=Nc3cc(Cl)ccc3Nc3ccccc32)CC1 | SIGMAR1 | ligand displacement | – | radioligand | Ki | > 10 µM |
| CCn1c(-c2ccccc2)cc2nnc3ccccc3c21 | PFF0160c | enzyme activity | inhibitor | absorbance | IC50 | 0.458 µM |
| CCCC[C@@H]1NC(=O)[C@H](Cc2ccc(O)cc2)NC(=O)[C@@H]2CCCN2C(=O)[C@H](CC(=O)O)NC(=O)[C@H](C)NC(=O)[C@H](Cc2ccccc2)NC(=O)[C@@H]2CSCCC(=O)N3CN(CN(C3)C(=O)CCSC[C@@H](C(=O)N[C@@H](C)C(N)=O)NC1=O)C(=O)CCSC[C@H](NC(C)=O)C(=O)N[C@@H](CC(C)(C)C)C(=O)N1CCC[C@H]1C(=O)N[C@@H](CCC(=O)O)C(=O)N[C@H](CCCCNC(=O)CCc1cn(CCOCCOCCOCCOCCOCCC(=O)NCCCC[C@H]3NC(=O)[C@H](Cc4cccc5ccccc45)NC(=O)[C@@H]4CCCN4C(=O)[C@@H](NC(C)=O)CSCCC(=O)N4CN5CN(C4)C(=O)CCSC[C@H](NC3=O)C(=O)N[C@@H](CCSC)C(=O)N[C@@H](CCCCNC(=N)N)C(=O)N[C@@H](CC(=O)O)C(=O)N[C@@H](Cc3c[nH]c4ccccc34)C(=O)N[C@@H](CO)C(=O)N[C@@H]([C@@H](C)O)C(=O)N3CCC[C@H]3C(=O)N3C[C@H](O)C[C@H]3C(=O)N[C@@H](Cc3c[nH]c4ccccc34)C(=O)N[C@H](C(N)=O)CSCCC5=O)nn1)C(=O)N1CCC[C@H]1C(=O)N[C@@H](Cc1ccc(O)cc1)C(=O)N2 | Nectin-4 | binding | – | SPR | Kd | 0.0013 µM |
| Cc1noc(-c2cccs2)c1C(=O)NCCc1cccc(Cl)c1 | PFF0160c | enzyme activity | inhibitor | absorbance | IC50 | 0.689 µM |
| CCCC[C@@H]1NC(=O)[C@H](Cc2ccc(O)cc2)NC(=O)[C@@H]2CCCN2C(=O)[C@H](CC(=O)O)NC(=O)[C@H](C)NC(=O)[C@H](Cc2ccccc2)NC(=O)[C@@H]2CSCCC(=O)N3CN(CN(C3)C(=O)CCSC[C@@H](C(=O)N[C@@H](C)C(N)=O)NC1=O)C(=O)CCSC[C@H](NC(C)=O)C(=O)N[C@@H](CC(C)(C)C)C(=O)N1CCC[C@H]1C(=O)N[C@@H](CCC(=O)O)C(=O)N[C@H](CCCCNC(=O)CCc1cn(CCOCCOCCOCCOCCOCCC(=O)N[C@H]3CSCCC(=O)N4CN5CN(C4)C(=O)CCSC[C@H](NC(=O)CNC(=O)[C@H](Cc4ccccc4)NC(=O)[C@@H]4CCCN4C3=O)C(=O)N[C@@H](CCSC)C(=O)N[C@@H](CCCCNC(=N)N)C(=O)N[C@@H](CC(=O)O)C(=O)N[C@@H](Cc3c[nH]c4ccccc34)C(=O)N[C@@H](CO)C(=O)N[C@@H]([C@@H](C)O)C(=O)N3CCC[C@H]3C(=O)N3C[C@H](O)C[C@H]3C(=O)N[C@@H](Cc3c[nH]c4ccccc34)C(=O)N[C@H](C(N)=O)CSCCC5=O)nn1)C(=O)N1CCC[C@H]1C(=O)N[C@@H](Cc1ccc(O)cc1)C(=O)N2 | Nectin-4 | binding | – | SPR | Kd | 0.014 µM |
| O=C(N[C@H]1C=C[C@@]2(O)[C@H]3Cc4ccc(O)c5c4[C@@]2(CCN3CC2CC2)[C@H]1O5)c1c[nH]c2ncccc12 | Oprm1 | ligand displacement | – | radioligand | Ki | 0.00114 µM |
| COc1ccc(CN2CCN(Cc3ccccc3)CC2)cc1 | SIGMAR1 | ligand displacement | – | radioligand | Ki | 0.0138 µM |
| Cc1cc(Nc2ccc3c(c2)CCC3)n2ncnc2n1 | PFF0160c | enzyme activity | inhibitor | absorbance | IC50 | 0.695 µM |
| O=C(N[C@H]1C=C[C@@]2(O)[C@H]3Cc4ccc(O)c5c4[C@@]2(CCN3CC2CC2)[C@H]1O5)c1c[nH]c2cccnc12 | Oprm1 | ligand displacement | – | radioligand | Ki | 0.00056 µM |
| C[C@@H]1CN(c2ccc(O)c(NS(=O)(=O)c3ccc(-c4ccco4)cc3)c2)C[C@H](C)N1 | Dihydroorotate dehydrogenase (quinone), mitochondrial (PFF0160c, Plasmodium falciparum, UniProt Q08210, E182D) | enzyme activity | inhibitor | absorbance | IC50 | 4.02 µM |
| CCCC[C@@H]1NC(=O)[C@H](Cc2ccc(O)cc2)NC(=O)[C@@H]2CCCN2C(=O)[C@H](CC(=O)O)NC(=O)[C@H](C)NC(=O)[C@H](Cc2ccccc2)NC(=O)[C@@H]2CSCCC(=O)N3CN(CN(C3)C(=O)CCSC[C@H](NC(C)=O)C(=O)N[C@@H](CC(C)(C)C)C(=O)N3CCC[C@H]3C(=O)N[C@@H](CCC(=O)O)C(=O)N[C@H](CCCCNC(=O)CCc3cn(CCOCCOCCOCCN(CCOCCOCCOCCC(=O)N[C@H]4CSCCC(=O)N5CN6CN(C5)C(=O)CCSC[C@H](NC(=O)[C@@H](CC(=O)O)NC(=O)[C@H](Cc5cccc7ccccc57)NC(=O)[C@@H]5CCCN5C4=O)C(=O)N[C@@H](CCSC)C(=O)N[C@@H](CCCCNC(=N)N)C(=O)N[C@@H](CC(=O)O)C(=O)N[C@@H](Cc4c[nH]c5ccccc45)C(=O)N[C@@H](CO)C(=O)N[C@@H]([C@@H](C)O)C(=O)N4CCC[C@H]4C(=O)N4C[C@H](O)C[C@H]4C(=O)N[C@@H](Cc4c[nH]c5ccccc45)C(=O)N[C@H](C(N)=O)CSCCC6=O)CCOCCOCCOCCn4cc(CCC(=O)NCCCC[C@H]5NC(=O)[C@H](CCC(=O)O)NC(=O)[C@@H]6CCCN6C(=O)[C@H](CC(C)(C)C)NC(=O)[C@@H](NC(C)=O)CSCCC(=O)N6CN7CN(C6)C(=O)CCSC[C@H](NC(=O)[C@H](Cc6ccc(O)cc6)NC(=O)[C@@H]6CCCN6C5=O)C(=O)N[C@@H](Cc5ccccc5)C(=O)N[C@@H](C)C(=O)N[C@@H](CC(=O)O)C(=O)N5CCC[C@H]5C(=O)N[C@@H](Cc5ccc(O)cc5)C(=O)N[C@@H](CCCC)C(=O)NCCSCCC7=O)nn4)nn3)C(=O)N3CCC[C@H]3C(=O)N[C@@H](Cc3ccc(O)cc3)C(=O)N2)C(=O)CCSCCNC1=O | Nectin-4 | binding | – | SPR | Kd | 0.0028 µM |
